Tests used:
NIH/3T3 = experiment: MTT cytotoxic bioassay on normal cell line; assay type: cell-based; details: Mus musculus, NIH3T3, 72 h, read-out: IC50 ± SD
Procedure, shortened: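 NIH/3T3 fibroblasts were grown in high-glucose DMEM with 10% FBS and 1% penicillin-streptomycin under humidified 5% CO2. 1.0 × 10^4 cells/well were precultured for 16 h, then exposed for 72 h in fresh medium (reference drug at 1–200 µM). MTT (0.50 mg/ml final) was added for 4 h, and formazan was dissolved in DMSO. A570 − A630 gave % viability. IC50 is mean ± SD of three independent experiments.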

DPP4 enzyme [1] = target: T1, DPP4 enzyme (Homo sapiens, UniProt P27487); experiment: Kinetic study of DPP4 inhibition; assay type: biochemical
T1 sequence (P27487 whole entry): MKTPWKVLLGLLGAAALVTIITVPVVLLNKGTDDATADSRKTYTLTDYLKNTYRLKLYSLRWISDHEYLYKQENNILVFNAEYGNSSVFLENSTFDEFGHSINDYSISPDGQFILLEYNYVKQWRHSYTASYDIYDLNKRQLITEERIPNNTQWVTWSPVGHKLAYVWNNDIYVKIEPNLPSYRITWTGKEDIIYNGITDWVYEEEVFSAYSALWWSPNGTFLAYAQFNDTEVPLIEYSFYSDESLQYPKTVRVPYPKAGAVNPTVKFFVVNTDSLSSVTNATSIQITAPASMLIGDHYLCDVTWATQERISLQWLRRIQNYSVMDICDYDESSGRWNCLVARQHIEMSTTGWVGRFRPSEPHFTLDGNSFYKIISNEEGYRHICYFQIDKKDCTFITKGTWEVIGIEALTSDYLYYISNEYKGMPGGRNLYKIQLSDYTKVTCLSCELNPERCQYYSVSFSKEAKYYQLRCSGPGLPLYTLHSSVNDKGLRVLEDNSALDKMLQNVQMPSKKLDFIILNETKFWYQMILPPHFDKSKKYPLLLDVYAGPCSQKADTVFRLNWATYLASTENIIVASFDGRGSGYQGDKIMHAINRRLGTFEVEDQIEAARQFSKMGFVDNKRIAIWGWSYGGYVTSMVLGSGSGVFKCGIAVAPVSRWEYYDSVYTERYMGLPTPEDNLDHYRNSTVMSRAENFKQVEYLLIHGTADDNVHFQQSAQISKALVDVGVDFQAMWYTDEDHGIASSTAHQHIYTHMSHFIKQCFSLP
Procedure, shortened: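 DPP4 inhibition kinetics with fluorogenic substrate H-Gly-Pro-AMC at different substrate-to-enzyme concentration ratios, test compound at four concentrations (0.5, 5, 25 and 50 µM). Double-reciprocal plots of 1/velocity vs 1/[substrate] fitted by weighted least squares, assuming velocity variance is a constant percentage of v. Lineweaver–Burk slopes were replotted against inhibitor concentration, and Ki was taken as the negative X-axis intercept.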

DPP4 enzyme [2] = target: T1, DPP4 enzyme; experiment: biochemical; details: read-out: % DPP4 Enzyme Inhibition, at 20 µM

Row | Structure (SMILES) | IC50 (NIH/3T3) [µM] | further results
1 | Cn1c(=O)cc(N2CCC(N)CC2)n(Cc2nc3ccc(Br)cc3c(=O)n2-c2cccc(Br)c2)c1=O [9l, 6-(4-Aminopiperidin-1-yl)-1-((6-bromo-3-(3-bromophenyl)-4-oxo-3,4-dihydroquinazolin-2-yl)methyl)-3-methylpyrimidine-2,4(1 H,3 H)-dione] | 78.1 ± 2.95 | 
2 | Cn1c(=O)cc(N2CCC(N)CC2)n(Cc2nc3ccc(Br)cc3c(=O)n2-c2cccc(F)c2)c1=O [9k, 6-(4-Aminopiperidin-1-yl)-1-((6-bromo-3-(3-fluorophenyl)-4-oxo-3,4-dihydroquinazolin-2-yl)methyl)-3-methylpyrimidine-2,4(1 H,3 H)-dione] | 68.4 ± 3.01 | 
3 | N[C@@H](CC(=O)N1CCn2c(nnc2C(F)(F)F)C1)Cc1cc(F)c(F)cc1F [Sitagliptin, reference compound] | 111 ± 5.85 | 
4 | Cn1c(=O)cc(N2CCC(N)CC2)n(Cc2nc3ccccc3c(=O)n2-c2ccccc2)c1=O [9a, 6-(4-Aminopiperidin-1-yl)-3-methyl-1-((4-oxo-3-phenyl-3,4-dihydroquinazolin-2-yl)methyl)pyrimidine-2,4(1 H,3 H)-dione] | 88.1 ± 3.22 | 
5 | Cn1c(=O)cc(N2CCC(N)CC2)n(Cc2nc3ccc(Br)cc3c(=O)n2-c2ccc(Cl)cc2)c1=O [9i, 6-(4-Aminopiperidin-1-yl)-1-((6-bromo-3-(4-chlorophenyl)-4-oxo-3,4-dihydroquinazolin-2-yl)methyl)-3-methylpyrimidine-2,4(1 H,3 H)-dione] | 76.9 ± 2.58 | Ki (DPP4 enzyme [1]): 12 µM; type of inhibition (DPP4 enzyme [1]; Lineweaver-Burk plot): competitive
6 | Cn1c(=O)cc(N2CCC(N)CC2)n(Cc2nc3ccccc3c(=O)n2-c2ccc(F)cc2)c1=O [9b, 6-(4-Aminopiperidin-1-yl)-1-((3-(4-fluorophenyl)-4-oxo-3,4-dihydroquinazolin-2-yl)methyl)-3-methylpyrimidine-2,4(1 H,3 H)-dione] | 62.9 ± 1.98 | 
7 | Cn1c(=O)cc(N2CCC(N)CC2)n(Cc2nc3ccc(Br)cc3c(=O)n2-c2ccc(Br)cc2)c1=O [9j, 6-(4-Aminopiperidin-1-yl)-1-((6-bromo-3-(4-bromophenyl)-4-oxo-3,4-dihydroquinazolin-2-yl)methyl)-3-methylpyrimidine-2,4(1 H,3 H)-dione] | 91 ± 1.98 | inhibition at 20 µM (DPP4 enzyme [2]): > 50%
8 | Cn1c(=O)cc(N2CCC(N)CC2)n(Cc2nc3ccccc3c(=O)n2-c2ccc(F)c(Cl)c2)c1=O [9f, 6-(4-Aminopiperidin-1-yl)-1-((3-(3-chloro-4-fluorophenyl)-4-oxo-3,4-dihydroquinazolin-2-yl)methyl)-3-methylpyrimidine-2,4(1 H,3 H)-dione] | 43.4 ± 1.02 | 
9 | Cn1c(=O)cc(N2CCC(N)CC2)n(Cc2nc3ccc(Br)cc3c(=O)n2-c2ccc(F)cc2)c1=O [9h, 6-(4-Aminopiperidin-1-yl)-1-((6-bromo-3-(4-fluorophenyl)-4-oxo-3,4-dihydroquinazolin-2-yl)methyl)-3-methylpyrimidine-2,4(1 H,3 H)-dione] | 89.7 ± 3.76 | 
10 | Cn1c(=O)cc(N2CCC(N)CC2)n(Cc2nc3ccc(Br)cc3c(=O)n2-c2ccccc2)c1=O [9g, 6-(4-Aminopiperidin-1-yl)-1-((6-bromo-4-oxo-3-phenyl-3,4-dihydroquinazolin-2-yl)methyl)-3-methylpyrimidine-2,4(1 H,3 H)-dione] | 102 ± 4.05 | 
11 | Cc1ccc(-n2c(Cn3c(N4CCC(N)CC4)cc(=O)n(C)c3=O)nc3ccccc3c2=O)cc1 [9d, 6-(4-Aminopiperidin-1-yl)-3-methyl-1-((4-oxo-3-(p-tolyl)-3,4-dihydroquinazolin-2-yl)methyl)pyrimidine-2,4(1 H,3 H)-dione] | 39.3 ± 1.05 | 
12 | Cn1c(=O)cc(N2CCC(N)CC2)n(Cc2nc3ccccc3c(=O)n2-c2cccc(C(F)(F)F)c2)c1=O [9e, 6-(4-Aminopiperidin-1-yl)-3-methyl-1-((4-oxo-3-(3-(trifluoromethyl)phenyl)-3,4-dihydroquinazolin-2-yl)methyl)pyrimidine-2,4(1 H,3 H)-dione] | 81.5 ± 5.94 | 
13 | Cn1c(=O)cc(N2CCC(N)CC2)n(Cc2nc3ccccc3c(=O)n2-c2ccc(Cl)cc2)c1=O [9c, 6-(4-Aminopiperidin-1-yl)-1-((3-(4-chlorophenyl)-4-oxo-3,4-dihydroquinazolin-2-yl)methyl)-3-methylpyrimidine-2,4(1 H,3 H)-dione] | 72.2 ± 3.91 | inhibition at 20 µM (DPP4 enzyme [2]): > 50%

— PMC11532418 (Scientific Reports, 2024)
